ChEMBL document CHEMBL3272073, “3-Fluoro-1-hydroxypropan-2-one (fluorohydroxyacetone) and some esters. Syntheses and effects in BDF mice” (J Med Chem, 1977)
Activity calls are given as the source filed them.

Legend:
[1] = Toxicity in ip dosed BDF1 mouse; assay type: organism-based; details: in vivo
Summary of the method: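 Acute toxicity in female BDF1 mice, reported as LD50 in mg/kg and mmol/kg.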

Ehrlich [2] = experiment: Antitumor activity against mouse EAC allografted in BDF1 mouse assessed as inhibition of tumor growth < LD50 administered as ip; assay type: functional
L1210 = experiment: Antitumor activity against mouse L1210 cells allografted in immune competent BDF1 mouse assessed as increase of host survival at < LD50 administered as ip after 60 days; assay type: functional
[3] = Toxicity in mouse L1210 cells allografted immunosuppressed BDF1 mouse assessed as mortality dosed intraperitoneally <LD50 after 60 days; assay type: organism-based; details: in vivo, ip, read-out: Activity
Ehrlich [4] = experiment: Antitumor activity against mouse EAC allografted in BDF1 mouse assessed as cure from tumor at < LD50 administered as ip after 180 days; assay type: functional, organism-based
Summary of the method: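 Mice bearing Ehrlich ascites carcinoma were treated with ester. Cure was defined as survival to 180 days.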

SMILES	LD50 [1] [µmol/kg]	further results
CC(=O)COC(=O)c1ccccc1	7860	–
OCC(O)CF (stereo not given)	210	–
COC(CF)(COC(=O)c1ccccc1)OC	230	–
CC(=O)OCC(CCl)OC(C)=O (stereo not given)	1740	–
O=C(CF)COC(=O)c1ccccc1	180	TGI (Ehrlich [2]): Active
O=C(CBr)COC(=O)c1ccccc1	120	–
OCC(O)CBr (stereo not given)	1370	–
CC(=O)OCC(=O)CCl	470	–
OCC(O)CCl (stereo not given)	1800	–
O=C(OCC(O)CBr)c1ccccc1 (stereo not given)	1370	–
O=C(CF)COC(=O)c1ccc([N+](=O)[O-])cc1	370	–
O=C(CO)CF	220	–
O=C(CF)COP(=O)(O)O	150	TGI (Ehrlich [2]): Active
O=C(OCC(O)CF)c1ccccc1 (stereo not given)	230	–
O=C(OCC(O)CCl)c1ccccc1 (stereo not given)	2100	–
C1CCC(NC2CCCCC2)CC1.O=P(O)(O)OCC(O)CCl	2100	–
C1CCC(NC2CCCCC2)CC1.O=P(O)(O)OCC(O)CF	300	–
COC(CO)(CF)OC	200	–
O=C(CCl)COC(=O)c1cc([N+](=O)[O-])cc([N+](=O)[O-])c1	880	–
CC(=O)OCC(=O)CF	220	–
CC(=O)OCC(CF)OC(C)=O (stereo not given)	220	–
O=C(CCl)COC(=O)c1ccccc1	330	Survival (L1210): 85%; mortality at 1440 h [3]: 85%; Activity (Ehrlich [4]): Active
O=C(CCl)COC(=O)c1ccc([N+](=O)[O-])cc1	660	Activity (Ehrlich [4]): Active
O=C(CCl)COP(=O)(O)O	360	–
